Most compounds without a hit are left out; they make up all but 1.1% or so of the library.
Diaphorase act – compounds boosting diaphorase resazurin reduction – biochemical, uHTS, resorufin fluorescence, counter-screen for diaphorase-coupled primary assays, primary screen. Diaphorase/resazurin coupled assay, 16 min; stronger effect = higher value; 1 = vehicle wells, 0 = NADH-free wells. activation factor at 20 µM. actives 0.005% (n = 190,000);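 active = diaphorase activity raised at least twofold by the compound at 20 µM; inactive = activation factor below 2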
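System – purified diaphorase enzyme from Clostridium kluyveri · Input – enzyme 0.07 U/mL final · Also added – final NADH 0.114 mM, resazurin 0.1 mM · Measured by – fluorescence of resorufin, 544 nm excitation, 590 nm emission · Timing – 16 min enzyme reaction, ambient temperature · Measure – resorufin increase flagging diaphorase activators or reducers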
PMI act hi M6P – human PMI activators, high substrate, primary screen, biochemical, fluorescence intensity, near-saturating mannose 6-phosphate | coupled PMI enzyme assay, resazurin fluorescence, 20 min; stronger effect = higher value; 1 = untreated enzyme, 0 = substrate-free blank | actives 0.34% (n = 190,000) | Mannose-6-phosphate isomerase (Homo sapiens), P34949 | activation factor at 20 µM;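 active = activation factor of 2 or more at 20 µM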
Target sequence (P34949 whole entry, looked up): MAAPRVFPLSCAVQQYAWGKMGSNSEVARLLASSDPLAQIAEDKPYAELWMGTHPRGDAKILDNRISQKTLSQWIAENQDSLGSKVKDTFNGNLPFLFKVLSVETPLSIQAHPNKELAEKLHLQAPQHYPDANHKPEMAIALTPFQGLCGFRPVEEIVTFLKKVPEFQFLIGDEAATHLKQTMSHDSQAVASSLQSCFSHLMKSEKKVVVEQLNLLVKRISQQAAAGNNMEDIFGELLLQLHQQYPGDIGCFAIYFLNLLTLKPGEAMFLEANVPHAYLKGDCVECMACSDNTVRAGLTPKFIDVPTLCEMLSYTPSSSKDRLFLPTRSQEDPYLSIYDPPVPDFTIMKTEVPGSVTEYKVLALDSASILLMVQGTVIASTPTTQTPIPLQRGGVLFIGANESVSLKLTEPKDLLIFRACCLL
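Material: human phosphomannose isomerase with PGI, G6PDH, diaphorase coupling enzymes. Quantity: 15 ng/mL PMI. Medium: HEPES pH 7.4 buffer with MgCl2 and Tween-20. Reagent: Near-saturating mannose-6-phosphate, 1.0 mM. Compound: 20 µM single dose. Times: enzyme reaction with compound 20 min at room temperature. Detection: resorufin fluorescence at Ex 544/Em 590 nm.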
G6PDH CS – L. mesenteroides G6PDH inhibitors, counter-screen for G6PDH-coupled screening assays, biochemical, Leuconostoc mesenteroides enzyme. glucose-6-phosphate dehydrogenase [Leuconostoc mesenteroides]. Purified L. mesenteroides G6PDH, diaphorase/resazurin coupled fluorescence, 45 min. inhibition, % at 5 µM. actives 0.12% (n = 200,000). AID 1020, 2008; in the data active = inhibition above about 50%
PMI activator – activators of human PMI, primary screen, biochemical, fluorescence intensity, near-Km mannose 6-phosphate; Mannose-6-phosphate isomerase (Homo sapiens), P34949; purified human PMI, coupled resazurin fluorescence, 20 min; stronger effect = higher value; 1 = vehicle control, 0 substrate-free wells; activation factor at 20 µM; actives 0.005% (n = 190,000); AID 1214, 2008;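 active = activation factor of 2 or more at 20 µM, relative to plate controls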
TbHK1 inh – Trypanosoma brucei hexokinase 1 inhibitors, primary screen, biochemical, G6PDH-coupled NADH absorbance, MLSCN library; hexokinase 1 [Trypanosoma brucei]; actives 0.11% (n = 220,000); recombinant TbHK1, G6PDH-coupled NADH A340; AID 1430, 2008; inhibition, % at 10 µM;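 active = inhibition of 50% or more in the single-dose primary screen; inactive = inhibition below 50%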
Diaphorase inh – diaphorase inhibitors and chemical oxidizers, primary screen, counter-screen for diaphorase-coupled primary assays, biochemical, uHTS, resorufin fluorescence | diaphorase resazurin-to-resorufin fluorescence, NADH, 16 min; bacterial (C. kluyveri) enzyme, not human | inhibition, % at 20 µM | actives 0.69% (n = 190,000) | AID 1217, 2008;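 active = primary screen inhibition at 20 µM above a set limit, cut at about 50% in these data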;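 note: plate controls were DMSO with full reaction for no effect and wells lacking NADH for full effect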
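Assay system – diaphorase enzyme from Clostridium kluyveri · Amount – diaphorase 0.14 U/mL (working solution) · Times – reaction incubation of 16 min at room temperature · Controls – No-NADH positive control and DMSO neutral control · Signal – resorufin fluorescence 544/590 nm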
Active calls of the source: *; / = no result shown.

SMILES | Diaphorase act | PMI act hi M6P | G6PDH CS | PMI activator | TbHK1 inh | Diaphorase inh
COc1cccc(OC)c1OCCCCN1CCCC1 | 0.9 | 0.9 | 4 | 0.9 | 3 | 14
CC(=O)c1c(N2CCN(Cc3ccccc3)CC2)nc(=S)n(-c2ccccc2)c1C | 0.8 | 2.1* | -7 | 1.6 | -4 | 20
S=c1[nH]ncn1/N=C/c1ccc(Br)cc1 | 0.6 | 0.9 | 0 | 0.8 | -9 | 42
CCOC(=O)C1=C(C)NC(=O)C1CC(=O)Nc1ccccc1 (configuration not stated) | 1.4 | 3* | 12 | 2.1* | -6 | -35
O=C(Nc1ccc(-n2cccc2)cc1)C1CC1 | 0.9 | 1 | 5 | 1 | -10 | 5
Nn1cc(-c2ccccc2)nc1SCC(=O)N1CCN(S(=O)(=O)c2ccc3ccccc3c2)CC1 | 0.7 | 1 | -2 | 0.9 | -9 | 26
Cc1c(Nc2cc(N3CCCCCC3)c3nonc3c2[N+](=O)[O-])c(=O)n(-c2ccccc2)n1C | 0.5 | 0.5 | 12 | 0.4 | -17 | 51*
Cc1ccc(-c2nnc3ccc(SCC(=O)N4CCCc5ccccc54)nn23)cc1 | 0.5 | 1 | -7 | 0.9 | -2 | 50*
CCOC(=O)C1=C(Cc2ccc(C)cc2)C(=O)c2ccccc2C1=O | 0.6 | 1.5 | 54* | 1.2 | -3 | 40
C=CCN=C(NC#N)SC | / | / | / | / | -5 | /
NC(=S)NNC(=O)c1cccc(Cl)c1 | / | / | / | / | -12 | /
O=[N+]([O-])c1cc(/C=N/n2c(-c3ccncc3)n[nH]c2=S)ccc1Cl | 0.5 | 1 | 12 | 1 | -6 | 53*
Oc1oc(C=Nc2ccc(F)cc2F)c2ccccc12 | 1 | 2.3* | 12 | 1.8 | 8 | -4
O=C(O)c1cc(-c2ccco2)nc2ccc(Br)cc12 | 0.3 | 1.3 | -4 | 1.1 | -39 | 65*
C/C(=N/Nc1ccc(F)cc1)c1ccc(Cl)s1 | 0.8 | 2.3* | -12 | 1.4 | 1 | 22
CCC(C)(C)NC(=O)C(c1ccncc1)N(C(=O)c1sc(C)nc1C)c1ccc(C)cc1 (configuration not stated) | 1.1 | 1 | 10 | 1 | -3 | -12
C/C(Cl)=C\Cn1c(NCCc2ccccc2)nc2c1c(=O)n(C)c(=O)n2C | 1 | 1 | 4 | 1 | -3 | -1
O=C(N/N=C\c1ccc(-c2ccccc2[N+](=O)[O-])o1)C1COc2cc3ccccc3cc2O1 (configuration not stated) | 0.4 | 0.3 | 19 | 0.3 | -11 | 64*
O=C(CN1CCNCC1)NCCSc1ccc(Cl)cc1 | 1 | 1 | 5 | 1.1 | -3 | -2
CCOC(=O)c1c2ccc(OCC(=O)N/N=C/c3ccc(C)cc3)cc2n2ccccc12 | 0.4 | 0.3 | 48 | 0.3 | -3 | 61*
NNC(=O)Cn1c(-c2ccccc2)cc(=O)n2ncnc12 | / | / | / | / | -2 | /
Cc1cc(=O)[nH]c(Nc2cccc(C(F)(F)F)c2)n1 | 1.1 | 1.1 | 5 | 1.1 | 17 | -6
CN=c1scc(-c2cccs2)n1/N=C/c1ccc(O)c(O)c1O | 0.3 | 0.7 | -15 | 0.3 | 1 | 68*
Cc1ccc(C)c2[nH]c(=O)c(C(c3nnnn3Cc3ccco3)N3CCc4ccccc4C3)cc12 (configuration not stated) | 0.4 | 1 | 18 | 0.9 | -6 | 57*
O=C1CCC(=O)N1c1nc2nc(-c3ccccc3)cc(=O)n2[nH]1 | 0.9 | 1 | 1 | 1 | -4 | 9
SMILES | Diaphorase act | PMI act hi M6P | G6PDH CS | PMI activator | TbHK1 inh | Diaphorase inh
COc1ccc(Sc2ccccc2CN(C)C)cc1OC | 0.9 | 1 | 10 | 1 | -2 | 10
CCOC(=O)c1sc(-n2[nH]c(C)cc2=O)nc1C | 1 | 2.4* | 9 | 1.6 | -8 | 1
CSC(=S)N/N=C(\C)c1ccc(Br)cc1 | 0.7 | 1 | 6 | 0.9 | 1 | 31
CCOc1ccc2nc(N3C(=O)CNC3=S)sc2c1 | / | / | / | / | -8 | /
CC(=O)C1C(c2ccc(O)cc2)NC(=O)NC1(O)C(F)(F)F (configuration not stated) | / | / | / | / | -8 | /
COc1cccc(-c2cn3nc(C)c(C)nc3n2)c1 | 1.1 | 2.1* | 20 | 1.6 | -14 | -8
CCCC1=NN2C(=N)/C(=C\c3ccc(SCc4ccco4)o3)C(=O)N=C2S1 | 0.5 | 1.4 | -2 | 1.2 | 5 | 51*
O=C(CN1c2ccccc2Sc2ccccc21)NNC(=O)Nc1cccc(Cl)c1 | / | / | / | / | 17 | /
C/C(=N\Nc1ccc(F)cc1)c1ccncc1 | 0.9 | 2.5* | 8 | 1.6 | -5 | 12
CCOC(=O)C1=NN(C(C)=O)C2(CC(=O)N(c3cc(C)cc(C)c3)C2=O)C1 (configuration not stated) | 0.9 | 0.9 | -3 | 1 | -4 | 9
C=CCNc1nc(=S)[nH]c2cc(OC)c(OC)cc12 | 0.8 | 1 | -8 | 1 | -4 | 19
Oc1ccc(/C(Cc2ccc3ccccc3n2)=N\Nc2ccccc2)c(O)c1 | 0.8 | 2.3* | 4 | 1.7 | -16 | 21
CN1C(=O)c2oc3ccccc3c(=O)c2C1c1ccncc1 (configuration not stated) | 0.9 | 2.3* | 3 | 1.6 | / | 12
Cc1cccc2cc3c(N)c(C(=O)N4CCOCC4)sc3nc12 | 0.9 | 2.1* | 15 | 1.3 | -8 | 9
C/C(=N\Nc1ccc(C(=O)O)cc1)c1ccc(-n2ccnc2)cc1 | 0.8 | 2* | 4 | 1.6 | -14 | 22
Cc1cc(OC(=O)c2ccc(S(=O)(=O)N3CCOCC3)cc2)c([N+](=O)[O-])c(=O)[nH]1 | 1 | 1.1 | 0 | 1.1 | 8 | 3
COC(=O)c1cc2n3ccccc3c(C)c(-c3ccccc3)c-2c1C(=O)OC | 0.4 | 1 | -4 | 1 | -47 | 57*
CCO[C@@H]1OC(C(=O)N2CCN(Cc3ccc4c(c3)OCO4)CC2)=C[C@H](c2cn(C(C)=O)c3ccccc23)[C@H]1CCCO | 0.4 | 0.8 | 18 | 0.8 | -14 | 56*
O=c1cc(COc2ccccc2[N+](=O)[O-])nc2sccn12 | / | / | / | / | -13 | /
NC(=O)C1CCN(C2CC(=O)N(c3ccc(F)c(Cl)c3)C2=O)CC1 (configuration not stated) | 0.9 | 1 | 2 | 1 | 4 | 15
O=C(C1CC1)N1CCc2sccc2C1c1ccc(Cl)cc1 (configuration not stated) | / | / | / | / | -11 | /
NC(=S)N/N=C/c1ccccc1O | / | / | / | / | -41 | /
Cc1ccc(S(=O)(=O)NNc2ccccc2)cc1 | 0.7 | 2.1* | 1 | 1.1 | 2 | 26
CNCc1ccccc1Sc1ccc(O)c(O)c1 | 0.4 | 0.3 | 50* | 0.3 | 18 | 63*

Compound activity as filed in PubChem.
